# According to ChEMBL document CHEMBL1921744, “Lipophosphonoxins: new modular molecular structures with significant antibacterial properties” (J Med Chem, 2011):
# Activity calls are given as the source filed them. The calls are words filed in the database; no cut-off is given here.
# How the values were obtained:
# [1] = tested on: Mycobacterium tuberculosis; experiment: Antimycobacterial activity against drug-susceptible Mycobacterium tuberculosis; assay type: functional
# Bacillus subtilis [2] = settings: at 0.2 mM
# [3] = biological target: T1, Phospho-N-acetylmuramoyl-pentapeptide-transferase (Mycobacterium tuberculosis, UniProt P9WMW7); experiment: Inhibition of Mycobacterium tuberculosis MraY translocase
# T1 sequence (P9WMW7 whole entry): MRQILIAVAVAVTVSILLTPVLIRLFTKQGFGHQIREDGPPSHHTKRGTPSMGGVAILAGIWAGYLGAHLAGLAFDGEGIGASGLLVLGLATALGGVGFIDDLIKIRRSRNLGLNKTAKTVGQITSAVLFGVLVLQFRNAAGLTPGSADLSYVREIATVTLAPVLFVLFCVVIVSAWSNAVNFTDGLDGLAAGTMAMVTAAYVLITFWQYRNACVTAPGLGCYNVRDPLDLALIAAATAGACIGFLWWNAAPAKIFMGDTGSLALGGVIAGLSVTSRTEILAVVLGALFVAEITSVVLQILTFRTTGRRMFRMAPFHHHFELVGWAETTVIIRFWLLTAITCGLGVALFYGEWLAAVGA
# [4] = Induction of apoptosis in human Erythroid progenitor cells assessed as caspase 3/7 activation after 4 hrs by Caspase-Glo 3/7 assay
# Procedure, shortened: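 Cord-blood-derived human erythroid progenitor cells plated at 25000 cells/well and exposed to compound prediluted in medium. Caspase 3/7 activation read by Caspase-Glo 3/7 luminescence 4 h after addition, normalized to untreated control cells set as 100%.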
# Enterococcus faecium [5] = experiment: Antibacterial activity against vancomycin-resistant Enterococcus faecium VanA419/ana after 24 to 48 hrs by microdilution method; assay type: functional
# Procedure, shortened: (§1)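 Broth microdilution MIC on clinical isolates from Teaching Hospital Olomouc, stored at −80 °C. Compounds were serially diluted in brain heart infusion broth over 200–1.56 μg/mL (sometimes extended to 0.78 μg/mL), with an inoculum of 10⁵⁻⁶ CFU/ml per well. Plates were incubated at 37 °C and read at 24/48 h. MIC was taken as the lowest concentration inhibiting growth.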
# Staphylococcus aureus [6] = experiment: Antibacterial activity against Staphylococcus aureus CCM 4223 after 24 to 48 hrs by microdilution method; assay type: functional
# Procedure, shortened: (§2)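 Incubation 24/48 h at 37 °C. MIC read as the lowest concentration inhibiting growth. MBC determined by transferring 10 μL from wells onto blood agar, taken as the lowest concentration with no visible growth.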
# Staphylococcus aureus [7] = experiment: Antibacterial activity against methicillin-resistant Staphylococcus aureus 4591 after 24 to 48 hrs by microdilution method; assay type: functional; procedure, shortened: as §1
# Pseudomonas aeruginosa = experiment: Antibacterial activity against Pseudomonas aeruginosa after 24 to 48 hrs by microdilution method; assay type: functional; procedure, shortened: as §2
# Streptococcus agalactiae = experiment: Antibacterial activity against Streptococcus agalactiae after 24 to 48 hrs by microdilution method; assay type: functional; procedure, shortened: as §2
# Bacillus subtilis [8] = experiment: Antibacterial activity against Bacillus subtilis after 24 to 48 hrs by microdilution method; assay type: functional; procedure, shortened: as §2
# Escherichia coli [9] = experiment: Antibacterial activity against Escherichia coli after 24 to 48 hrs by microdilution method; assay type: functional; procedure, shortened: as §2
# [10] = tested on: Staphylococcus haemolyticus; experiment: Antibacterial activity against fluoroquinolone-resistant Staphylococcus haemolyticus 16568 after 24 to 48 hrs by microdilution method; assay type: functional; procedure, shortened: as §1
# Escherichia coli [11] = experiment: Antibacterial activity against permeabilized Escherichia coli DH5[alpha] assessed as cell killing at 10 uM; assay type: functional
# Procedure, shortened: (§3)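 Competent (permeabilized) E. coli DH5α cells were mixed with 5 ng pUC18 (ampR) and serially diluted compound or buffer only. Steps: 30 min on ice, heat shock at 42 °C for 90 s, 5 min on ice, then LB without antibiotic for 1 h at 37 °C with shaking. Plated on LB agarose with ampicillin 100 μg/mL overnight at 37 °C. Colonies counted against the no-compound control.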
# [12] = Cytotoxicity against human Erythroid progenitor cells assessed as maximum safe concentration after 48 hrs by CellTiter-blue assay; assay type: cell-based; settings: read-out: Activity
# Procedure, shortened: (§4)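 Normal human erythroid progenitor cells, expanded from umbilical cord blood, plated at 25000 cells/well immediately before compound addition (added as a 5× predilution in culture medium). Viability by CellTiter-Blue fluorescence 48 h after addition, normalized to untreated cells set as 100%.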
# Enterococcus faecalis [13] = experiment: Antibacterial activity against Enterococcus faecalis CCM 4224 after 24 to 48 hrs by microdilution method; assay type: functional; procedure, shortened: as §2
# [14] = Cytotoxicity against human Erythroid progenitor cells assessed as cell viability after 48 hrs by CellTiter-blue assay; assay type: cell-based; procedure, shortened: as §4
# [15] = tested on: Staphylococcus epidermidis; experiment: Antibacterial activity against methicillin-resistant Staphylococcus epidermidis 8700/B after 24 to 48 hrs by microdilution method; assay type: functional; procedure, shortened: as §1
# Escherichia coli [16] = experiment: Antibacterial activity against permeabilized Escherichia coli DH5[alpha] assessed as cell killing at 25 uM; assay type: functional; procedure, shortened: as §3
# Escherichia coli [17] = experiment: Antibacterial activity against permeabilized Escherichia coli DH5[alpha] assessed as log reduction of colony forming unit at 10 uM; assay type: functional, organism-based; procedure, shortened: as §3
# Enterococcus faecalis [18] = experiment: Antibacterial activity against Enterococcus faecalis ATCC 29212; assay type: functional
# Staphylococcus aureus [19] = experiment: Antibacterial activity against Staphylococcus aureus infected in mouse; assay type: functional
# Staphylococcus aureus [20] = experiment: Antibacterial activity against methicillin-sensitive Staphylococcus aureus ATCC 29213; assay type: functional; procedure, shortened: as §2
# Enterococcus faecalis [21] = experiment: Antibacterial activity against vancomycin-resistant Enterococcus faecalis SR7914; assay type: functional
# Staphylococcus aureus [22] = experiment: Antibacterial activity against methicillin-resistant Staphylococcus aureus SR3637; assay type: functional
# Enterococcus faecium [23] = experiment: Antibacterial activity against Enterococcus faecium ATCC 19434; assay type: functional; procedure, shortened: as §2
# Enterococcus faecium [24] = experiment: Antibacterial activity against vancomycin-resistant Enterococcus faecium SR7917; assay type: functional
# Escherichia coli [25] = experiment: Antibacterial activity against permeabilized Escherichia coli DH5[alpha] assessed as log reduction of colony forming unit at 1 mM; assay type: functional, organism-based; procedure, shortened: as §3
compound,measurement,setting,value
CO[C@@H]1[C@@H](OC)[C@H](C)O[C@@H](OC(=O)C[C@@H](C)CC(=O)O[C@@H](CCCCCCCCCCCC(C)C)CC(=O)O[C@H]2CN(C)[C@@H]([C@H](O[C@@H]3O[C@H](CN)[C@@H](O)[C@H]3O)[C@H]3O[C@@H](n4ccc(=O)[nH]c4=O)[C@H](O)[C@@H]3O)C(=O)N(C)[C@@H]2C(=O)O)[C@@H]1OC [CAPRAZAMYCIN B],MIC,[1],3.13 mg/L
Cetyltrimethylammonium bromide,inhibition,Bacillus subtilis [2],Active
CC(C)CCCCCCCC(CC(=O)O[C@H]1CN(C)[C@@H]([C@H](O[C@@H]2O[C@H](CN)[C@@H](O)[C@H]2OS(=O)(=O)O)[C@H]2O[C@@H](n3ccc(=O)[nH]c3=O)[C@H](O)[C@@H]2O)C(=O)N(C)[C@@H]1C(=O)O)OC(=O)CC(C)CC(=O)O (some centres undefined) [LIPOSIDOMYCIN B],IC50,[3],0.0491 µM
CCCCCCCCCCCCCCCCOP(=O)(CCN1C[C@@H](O)[C@H](O)C1)OC[C@H]1O[C@@H](n2ccc(=O)[nH]c2=O)[C@H](O)[C@@H]1O (mixture of isomers),Activity,[4],Non-toxic
same,MIC,Enterococcus faecium [5],3.13 mg/L
same,MIC,Staphylococcus aureus [6],6.25 mg/L
same,MIC,Staphylococcus aureus [7],12.5 mg/L
same,MIC,Pseudomonas aeruginosa,> 200 mg/L
same,MIC,Streptococcus agalactiae,1.56 mg/L
same,MIC,Bacillus subtilis [8],3.13 mg/L
same,MIC,Escherichia coli [9],> 200 mg/L
same,MIC,[10],12.5 mg/L
same,Activity,Escherichia coli [11],90%
same,MNTC at 48 h,[12],31.2 µg/mL
same,MIC,Enterococcus faecalis [13],6.25 mg/L
same,IC50,[14],56 mg/L
same,MIC,[15],3.13 mg/L
CCCCCCCCCCCCCCCCCCCCOP(=O)(CCN1C[C@@H](O)[C@H](O)C1)OC[C@H]1O[C@@H](n2ccc(=O)[nH]c2=O)[C@H](O)[C@@H]1O (some centres undefined),Activity,[4],Non-toxic
same,Activity,Escherichia coli [16],90%
same,MIC,Pseudomonas aeruginosa,> 200 mg/L
same,MIC,Streptococcus agalactiae,6.25 mg/L
same,MIC,Escherichia coli [9],> 200 mg/L
same,Activity,Escherichia coli [17],Active
same,MNTC at 48 h,[12],15.6 µg/mL
same,MIC,Enterococcus faecalis [13],100 mg/L
same,IC50,[14],31 mg/L
CC(C)C[C@H](NC(=O)[C@@H](NC(=O)N[C@H](C(=O)O)C(C)C)[C@@H]1CCNC(=N)N1)C(=O)NCCCN[C@H](C(=O)O)[C@H](O[C@@H]1O[C@H](CN)[C@@H](O)[C@H]1O)[C@H]1O[C@@H](n2ccc(=O)[nH]c2=O)[C@H](O)[C@@H]1O [MURAMYCIN D2],MIC,Enterococcus faecalis [18],> 64 mg/L
same,ED50,Staphylococcus aureus [19],1.1 mg/kg
same,MIC,Staphylococcus aureus [20],> 64 mg/L
same,MIC,Enterococcus faecalis [21],> 64 mg/L
same,MIC,Staphylococcus aureus [22],> 64 mg/L
same,MIC,Enterococcus faecium [23],> 64 mg/L
same,MIC,Enterococcus faecium [24],> 64 mg/L
O=c1ccn([C@@H]2O[C@H](COP(=O)(O)CCN3C[C@@H](O)[C@H](O)C3)[C@@H](O)[C@H]2O)c(=O)[nH]1,Activity,Escherichia coli [25],inactive
